Screening results as filed in PubChem BioAssay.
Only some compounds are listed: those with a hit (about 2.2% of all), similar ones and a draw of the others.
PPC-1+TRAIL kill – compounds killing PPC-1 cancer cells with TRAIL present, primary screen, TRAIL potentiator project, ATPLite luminescence, uHTS | 220,000 compounds, 0.41% hits | cell killing (% activity), % at 4 µM or 5 µM | AID 1443, 2008 | PPC-1 cells + TRAIL, ATPLite viability luminescence;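 active = cell killing above 50% in the first pass at 4 µM, then a duplicate retest at 5 µM averaging 50% or more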;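 also: plate controls were cells with TRAIL plus DMSO for no effect and medium-only wells lacking cells for full effect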
Wee1 degr inh – Wee1 degradation inhibitors, primary screen, cell-based, HeLa, Wee1K328M-luciferase, luminescence. Wee1-like protein kinase (Homo sapiens), P30291. HeLa Luc-Wee1K328M stability; 100% = proteasome inhibitor MG132 effect. reporter increase, % at 5 µM. 220,000 compounds, 1.2% hits;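 active = activation above the mean of all tested compounds plus 3 SD, set per screening run, cut at about 8.8% in these data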;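 also: cells exposed to compound for 20 h before luminescence read; 0% = DMSO alone and 100% = MG132 at 30 µM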
FLuc stim CS – FLuc activators, initial screening, artefact control for FLuc-dependent activation tests, biochemical, ATPlite luminescence | ATPlite luciferase biochemical, 10 min; 0 = ATP-free wells, 1 = DMSO control | activation factor at 10 µM | 200,000 tested, under 10 active | AID 1027, 2008;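 active = luciferase activation factor, scaled between plate controls, of at least 2 with compound at 10 µM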
Target sequence (P08659 whole entry, looked up): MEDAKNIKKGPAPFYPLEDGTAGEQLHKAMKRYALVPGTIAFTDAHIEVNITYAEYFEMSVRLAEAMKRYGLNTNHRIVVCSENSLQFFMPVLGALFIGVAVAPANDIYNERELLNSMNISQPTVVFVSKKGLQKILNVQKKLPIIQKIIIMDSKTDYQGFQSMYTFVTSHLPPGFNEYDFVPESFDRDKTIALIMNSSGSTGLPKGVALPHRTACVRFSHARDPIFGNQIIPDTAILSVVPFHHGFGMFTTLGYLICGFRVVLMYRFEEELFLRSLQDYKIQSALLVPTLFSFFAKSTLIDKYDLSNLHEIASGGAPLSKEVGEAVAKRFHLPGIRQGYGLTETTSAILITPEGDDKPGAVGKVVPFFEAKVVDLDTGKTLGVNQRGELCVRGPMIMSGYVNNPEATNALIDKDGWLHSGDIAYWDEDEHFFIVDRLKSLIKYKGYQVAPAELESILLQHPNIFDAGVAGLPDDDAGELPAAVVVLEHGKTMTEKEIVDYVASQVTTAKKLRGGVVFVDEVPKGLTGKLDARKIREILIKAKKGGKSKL
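Assay system: Luciferase/luciferin detection reagent, cell-free biochemical luciferase assay / Read-out: luciferase activation / Benchmarks: No-ATP low control, compound-free enzyme-plus-ATP high control / Medium: PBS buffer for ATP / Detection: luminescence measurement of luciferase light output / Schedule: 10 min at ambient temperature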
FLuc inh counter – firefly luciferase enzyme inhibitors, primary screen, artefact control for luciferase-based inhibitor screens, biochemical, luminescence, ATPLite; 10 min; Luciferin 4-monooxygenase (Photinus pyralis), P08659; 200,000 compounds, 1.5% hits; inhibition, % at 10 µM;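 active = inhibition above about 50% when tested at 10 µM, limit read from the data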
TRAIL sens C8 – viability loss with TRAIL in NB7+C8 cells, primary screen, TRAIL sensitizer project, cell-based, ATPlite luminescence. 360,000 compounds, 1% hits. AID 624354, 2012. inhibition (viability loss, TRAIL sensitization), % at 10 µM;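 active = compounds causing at least 50% loss of cell viability in the single-dose screen, relative to plate controls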
PKD1 kinase inh – inhibitors of human PKD1 kinase, biochemical, fluorescence polarization. Serine/threonine-protein kinase D1 (Homo sapiens), Q15139. PKD1 kinase fluorescence polarization assay. inhibition, % (no concentration beside the values). 200,000 compounds, 0.056% hits. AID 797, 2007; in the data active = inhibition above about 50%
* marks the source's active call; other numbers are inactive results; . = no result given.

SMILES	PPC-1+TRAIL kill	Wee1 degr inh	FLuc stim CS	FLuc inh counter	TRAIL sens C8	PKD1 kinase inh
COc1ccccc1NC(C#N)c1ccccc1OCc1ccccc1 (stereo not given)	21	11*	1	-4	-5	-7
O=C(N/N=C/c1ccccc1)c1[nH]ncc1Br	12	-1	0.3	70*	27	3
CCNc1nc(N)c(C(=O)c2ccc(Cl)s2)s1	12	10*	1	3	2	-7
CCCn1c(/N=C/c2c[nH]c3ccccc23)nc2ccccc21	-13	-3	0.7	29	3	-4
Cc1nn(-c2ccccc2)c(Cl)c1/C=N/NC(=O)c1ccco1	20	6	0.4	58*	29	-7
CCCN1Cc2cccc(C(=O)NCc3ccc(C)cc3)c2C1=O	12	9.3*	1.1	-5	0	-3
NC1=NC(=Nc2ccc(Br)cc2)c2ccccc21	21	5	0.5	53*	7	-1
COc1ccc(COC[C@H](C)[C@H](O)[C@@H](C)[C@H]2OC(=O)[C@@H]2C)cc1	.	.	.	.	-2	.
O=C(Nc1nc2ccccc2[nH]1)C1CC1	6	8	1	4	24	0
COc1ccc(C2c3ccc4ccccc4c3Oc3ncn(CCCN(C)C)c(=N)c32)cc1 (stereo not given)	.	.	.	.	58*	.
Fc1ccc(N2C(=S)SC(=Nc3ccccc3)C2=Nc2ccccc2)cc1	.	.	.	.	18	.
Cc1ccc(C(=O)Nc2ccc(CC(=O)O)cc2)o1	13	-3	1	-2	9	-13
Cc1ccc(-c2csc(NC(=O)c3ccc(-c4ccccc4)cc3)n2)o1	21	-1	0.9	14	66*	2
N/C(=N\OC(=O)C12CC3CC(CC(C3)C1)C2)c1ccccc1	19	-2	0.4	65*	60*	-1
Cc1ccc(S(=O)(=O)N2CCN(C(=O)CSc3ccc(F)cc3)CC2)cc1	.	.	.	.	0	.
CC1(C)Cc2c(sc(NC(=O)c3ccco3)c2C#N)CO1	44	2	0.2	75*	42	7
O=C(/C=C\Nc1ccccn1)c1ccc(Cl)cc1	71*	1	0.1	91*	82*	-6
CCOC(=O)c1[nH]c2ccccc2c1NC(=S)Nc1ccccc1	-4	0	1.1	-7	-16	-6
CC(C)(C)c1ccc(NC(=O)C(=O)C2C(=O)Nc3ccccc32)cc1 (stereo not given)	33	1	0.6	38	15	-2
CN(CC(=O)NCCc1ccc(S(N)(=O)=O)cc1)S(=O)(=O)c1ccc(Br)s1	.	.	.	.	5	.
O=C1C2=C(NC(=S)NC2c2ccc(Cl)cc2)NC(c2ccc(Cl)cc2)N1c1ccc(Cl)cc1 (stereo not given)	1	10*	1	-2	12	-2
CCOc1ccc(NC(=O)c2ccccn2)cc1	87*	-4	0	96*	91*	-11
CC(C)c1ccc2oc(-c3cc(N)ccc3O)nc2c1	28	0	0.1	93*	66*	-12
CC(C)(C)c1ccc(OCC(=O)NNC(=S)NC(=O)c2ccccc2[N+](=O)[O-])c(Br)c1	15	-3	1	0	12	1
O=C(C1CCC(CNS(=O)(=O)c2ccccc2)CC1)N1CCOCC1 (stereo not given)	.	.	.	.	-28	.
Cc1ccc(Nc2nc3ccccc3s2)cc1	36	8	0.5	50	34	-5
S=C(c1ccc(-c2ccc(Br)cc2)o1)N1CCCCC1	.	3	0.4	59*	14	-6
Cc1ccc(NCc2n[nH]c(=S)n2Cc2ccccc2)cc1Cl	13	-1	1	-2	-6	-4
COc1cccc(C(=O)/C=C/Nc2cc(C)ccc2O)c1	16	5	0.4	62*	55*	-16
CNCCNC[C@H](Cc1cccc2ccccc12)NCCc1ccccc1	.	.	.	.	-10	.
